The source of these data is ChEMBL document CHEMBL5126663, “Cellular Stress-Induced Metabolites in Escherichia coli” (J Nat Prod, 2022).

Active and inactive are the calls of the source. The calls are words filed in the database; no cut-off is given here.

Series [1] is described as follows: Antioxidant activity assessed as DPPH radical scavenging activity incubated for 35 mins under dark condition. Type of series: functional. The method, boiled down: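 DMSO stocks (100 mM) added to freshly prepared 0.2 mM DPPH in methanol, two-fold serially diluted, kept dark 35 min, absorbance read at 517 nm. Background absorbance from a parallel methanol-only (no DPPH) plate subtracted. Scavenging % = 100 × (Acontrol−Asample)/Acontrol; n = 3; ascorbic acid positive control.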
(Loss of DPPH colour is used to gauge radical scavenging.)

Series [2] concerns the target T1, Aryl hydrocarbon receptor (Homo sapiens, UniProt P35869).
T1 sequence (P35869 whole entry): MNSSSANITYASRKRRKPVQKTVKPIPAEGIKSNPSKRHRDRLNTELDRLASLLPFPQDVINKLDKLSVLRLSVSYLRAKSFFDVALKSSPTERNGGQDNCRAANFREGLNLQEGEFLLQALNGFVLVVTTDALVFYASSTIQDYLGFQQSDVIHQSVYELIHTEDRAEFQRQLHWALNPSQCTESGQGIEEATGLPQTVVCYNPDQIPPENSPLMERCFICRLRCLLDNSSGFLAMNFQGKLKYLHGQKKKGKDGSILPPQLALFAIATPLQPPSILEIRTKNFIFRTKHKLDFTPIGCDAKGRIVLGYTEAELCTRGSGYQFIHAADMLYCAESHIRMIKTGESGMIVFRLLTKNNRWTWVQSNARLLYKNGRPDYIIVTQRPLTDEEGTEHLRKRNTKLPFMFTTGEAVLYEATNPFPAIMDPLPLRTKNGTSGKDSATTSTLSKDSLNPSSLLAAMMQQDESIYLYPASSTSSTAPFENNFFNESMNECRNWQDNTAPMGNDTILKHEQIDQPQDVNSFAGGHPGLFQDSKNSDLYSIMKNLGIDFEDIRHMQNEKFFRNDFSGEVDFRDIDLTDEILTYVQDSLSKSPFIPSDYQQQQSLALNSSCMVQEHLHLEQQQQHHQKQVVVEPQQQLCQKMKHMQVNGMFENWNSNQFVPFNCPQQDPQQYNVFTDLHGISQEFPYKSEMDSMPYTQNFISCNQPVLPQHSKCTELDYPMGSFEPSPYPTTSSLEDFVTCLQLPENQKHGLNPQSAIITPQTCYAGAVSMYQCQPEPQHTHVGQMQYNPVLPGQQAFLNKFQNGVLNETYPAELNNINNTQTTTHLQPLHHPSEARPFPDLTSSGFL
Briefly: Agonist activity at AhR in human HT29-Lucia AhR cells measured after 24 hrs by Quanti-luc gold luminescence assay. The class given is cell-based. Conditions: DDE = dose-dependent effect. The essentials: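 HT29-Lucia AhR reporter cells seeded ~50,000 cells/well; ligand or DMSO vehicle added (ITE positive control, unstimulated negative control) for 24 h. Secreted Lucia luciferase in supernatant detected with QUANTI-Luc Gold luminescence. Triplicate; expressed as fold-change relative to DMSO-treated cells.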

The nature of series [3]: Increase in IL-17A Katushka/IL-10eGFP/Foxp3RFP reporter mouse cell trace violet-labelled CD4+ T cell derived TGF-beta1/IL-6/IL-23-polarized Th17 cell proliferation at 10 to 20 uM measured after 3 days by flow cytomtery. Type of series: toxicity, cell-based. Conditions: th17, 72 h, dose 10-20 µM, time 3 day. The essentials: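 Same Th17-polarized, CellTrace Violet-labelled reporter-mouse CD4+ T cells; compound or DMSO added after 1–3 days, then 3 more days culture. Proliferation by flow cytometry as percentage of viable CD4+ cells having undergone 7 or more divisions (CellTrace Violet dilution); n = 4.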

A short description of series [4]: Immunomodulatory activity in IL-17A Katushka/IL-10eGFP/Foxp3RFP reporter mouse cell trace violet-labelled CD4+ T cell derived TGF-beta1/IL-6/IL-23-polarized Th17 cells assessed as increase in IL-10/IL-17 positive cell population at 5 to 20 uM measured after 3 days by flow cytomtery relative to control. Type of series: functional. Conditions: dose 5-20 µM; time 3 day. The essentials:
(§1)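 Naïve CD4+ T cells from spleen and lymph nodes of 2 triple reporter mice, CellTrace Violet-labelled, polarized in Click's medium with 5% FBS, anti-CD3/anti-CD28, anti-IFNγ, anti-IL-4, IL-23, IL-6 and TGF-β1. Compound or DMSO added after 1–3 days, cultured 3 more days; flow cytometry on viable CD4+ cells (IL-17A Katushka, IL-10 eGFP). Fold change vs DMSO; n = 4.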

A short description of series [5]: Immunomodulatory activity in IL-17A Katushka/IL-10eGFP/Foxp3RFP reporter mouse cell trace violet-labelled CD4+ T cell derived TGF-beta1/IL-6/IL-23-polarized Th17 cells assessed as increase in IL-10 positive cell population at 5 to 20 uM measured after 3 days by flow cytomtery relative to control. The class given is functional. Particulars: dose 5-20 µM; time 3 day. The method, boiled down: as §1

The test system of series [6] is Th17. Nature of the series: Immunomodulatory activity in IL-17A Katushka/IL-10eGFP/Foxp3RFP reporter mouse cell trace violet-labelled CD4+ T cell derived TGF-beta1/IL-6/IL-23-polarized Th17 cells assessed as increase in IL-10/IL-17 positive cell population at 5 to 20 uM measured after 3 days by flow cytomtery. Type of series: functional, cell-based. Conditions: dose 5-20 µM, time 3.0 day. The essentials: as §1

In series [7] the test system is Th17. Briefly: Immunomodulatory activity in IL-17A Katushka/IL-10eGFP/Foxp3RFP reporter mouse cell trace violet-labelled CD4+ T cell derived TGF-beta1/IL-6/IL-23-polarized Th17 cells assessed as increase in IL-17 positive cell population at 5 to 20 uM measured after 3 days by flow cytomtery. Type of series: functional, cell-based. Conditions: dose 5-20 µM, time 3.0 day. The essentials: as §1

Turning to `O=c1[nH]c(=O)c2nc(-c3ccccc3)c(=O)n(C[C@H](O)[C@H](O)[C@H](O)CO)c2[nH]1`, the outcome in series [1] was Active.
For the compound `O=c1[nH]c(=O)c2nc(-c3ccc(O)cc3)c(=O)n(C[C@H](O)[C@H](O)[C@H](O)CO)c2[nH]1`, the result in series [1] was Active.
Consider `O=c1[nH]c(=O)c2nc(-c3c[nH]c4ccccc34)c(=O)n(C[C@H](O)[C@H](O)[C@H](O)CO)c2[nH]1`, for which the Activity result in series [2] is listed as “Dde”; in series [3] it was “Non-Toxic”. For the same compound, in series [1], the EC50 is 32 µM. The “fold change (FC)” value in series [4] and in series [5] was 2 each time.
For the compound `O=C1O[C@H]([C@@H](O)CO)C(O)=C1O` [ASCORBIC ACID], the result with Th17 [6] and with Th17 [7] was Active. For the same compound, in series [1], the half-maximal effective concentration (EC50) stood at 30 µM.

In general, EC50 refers to the concentration that produces a half-maximal response.
